Hits are enriched below; roughly 4.6% of the tested compounds scored in any of these assays.
OX1R antag-1: OX1R (HCRTR1) antagonists, primary screen, fluorescence, CHO/OX1R cells, Fluo-8 calcium, orexin A | Orexin/Hypocretin receptor type 1 (Homo sapiens), O43613 | Fluo-8 calcium fluorescence | inhibition, % at 5 µM | 330,000 compounds, 0.43% hits;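 active = inhibition above its plate's threshold, mean inhibition of all tested compounds on the plate plus 3 SD, cut at about 37% in these data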
TAAR1 agonist: human TAAR1 agonists, primary screen, Fluo-8 calcium fluorescence, CHO RD-HGA16 cells | 360,000 compounds, 0.99% hits | Trace amine-associated receptor 1 (Homo sapiens), Q96RJ0 | vehicle wells 0%, saturating PEA agonist 100% | activation, % at 3 µM | AID 624467, 2012;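 active = activation above the mean activation of all test compounds in the run plus 3 SD, cut at about 38% in these data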
Target sequence (Q96RJ0 whole entry, looked up): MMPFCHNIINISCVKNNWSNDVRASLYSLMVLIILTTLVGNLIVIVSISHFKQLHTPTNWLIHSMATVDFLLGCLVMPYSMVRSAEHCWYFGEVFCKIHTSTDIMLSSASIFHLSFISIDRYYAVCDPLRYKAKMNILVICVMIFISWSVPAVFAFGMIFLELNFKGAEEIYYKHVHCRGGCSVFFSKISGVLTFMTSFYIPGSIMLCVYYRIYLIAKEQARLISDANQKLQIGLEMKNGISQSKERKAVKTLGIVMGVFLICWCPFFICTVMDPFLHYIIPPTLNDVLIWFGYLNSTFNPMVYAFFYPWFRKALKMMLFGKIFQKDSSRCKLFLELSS
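System: CHO-derived RD-HGA16 cells with stable Gα16 and human TAAR1. Times: 17-24 h plating, Fluo-8 75 min 37 °C, 30 min RT. Measured by: calcium-sensitive Fluo-8 signal, excitation 470-495, emission 515-575 nm. Read-out basis: % activation relative to PEA EC100 response. Control set: DMSO and PEA EC100. Repeats: no replicates (n 1).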
GPR7 antagonist: GPR7 receptor antagonists, primary screen, cell-based, fluorescence, single concentration. AID 1861, 2009. GPR7-expressing cells, fluorescence antagonist assay. 290,000 compounds, 1.1% hits. inhibition, % at 4.4 µM; in the data active = inhibition above about 16%, passing the limit was not always enough;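 also: cells stimulated with the agonist NPW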
Target sequence (P48145 whole entry, looked up): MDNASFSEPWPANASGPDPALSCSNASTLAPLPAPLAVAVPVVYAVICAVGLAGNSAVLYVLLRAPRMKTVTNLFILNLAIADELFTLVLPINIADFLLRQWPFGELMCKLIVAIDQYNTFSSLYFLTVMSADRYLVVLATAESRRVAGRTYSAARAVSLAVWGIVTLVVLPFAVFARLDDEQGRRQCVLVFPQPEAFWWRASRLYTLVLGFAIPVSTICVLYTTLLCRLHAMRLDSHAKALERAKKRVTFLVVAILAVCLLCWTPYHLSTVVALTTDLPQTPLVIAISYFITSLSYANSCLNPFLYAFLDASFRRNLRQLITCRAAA
CHO parental Ca: ATP-evoked calcium signal inhibitors, parental CHO, primary screen, counter-screen for OX1R antagonist project, cell-based, fluorescence, Fluo-8 calcium dye. parental CHO-K1, ATP-induced calcium, Fluo-8 fluorescence. inhibition, % at 5.6 µM. 330,000 compounds, 0.63% hits;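 active = inhibition above that plate's mean sample inhibition plus 3 SD, cut at about 26% in these data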
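Assay system: parental CHO cells; Read-out basis: percent inhibition of ATP-evoked calcium rise, normalized to controls; Benchmarks: ATP and no-ATP DMSO wells; Compound dosing: single nominal dose of 5.6 µM per compound; Signal: Fluo-8 calcium dye fluorescence; Also added: ATP as calcium-mobilizing challenge; Repeats: singlicate.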
TAAR1 antag: human TAAR1 antagonists, primary screen, Fluo-8 calcium fluorescence, CHO RD-HGA16 cells | antagonist | inhibition, % at 3 µM | 360,000 compounds, 1.5% hits;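 active = inhibition above a per-plate cutoff, the mean inhibition of test compounds on that plate plus 3 SD, cut at about 49% in these data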
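Material: RD-HGA16 CHO cells with stable hTAAR1 and Gα16; Dosing: single nominal final test compound concentration of 3 µM; Schedule: seeding 17-24 h prior, 75-min 37 °C, 30-min RT dye loading; Detection: kinetic Fluo-8 calcium fluorescence measurement; Measure: % inhibition from peak post-agonist over basal fluorescence ratio; Benchmarks: vehicle and agonist controls.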
OX1R antag-2: antagonists of human orexin 1 receptor (OX1R) | Orexin/Hypocretin receptor type 1 (Homo sapiens), O43613 | OX1R-expressing cells, FRET antagonist read-out | inhibition, % at 6.6 µM | 330,000 compounds, 1.8% hits | AID 485270, 2010; in the data active = inhibition mostly above about 38%, no sharp cut-off; inactive = mostly below about 40%
Numbers stand for hits; i = inactive; nt = no result given.

SMILES	OX1R antag-1	TAAR1 agonist	GPR7 antagonist	CHO parental Ca	TAAR1 antag	OX1R antag-2
Cc1cc(C)c(OCC(=O)Nc2ccccc2N2CCCCC2)c(C)c1	i	i	nt	i	i	i
CCOC(=O)[C@]12CCC=C1N(Cc1ccccc1)C(=O)[C@H](CC(=O)NCc1ccccc1)C2	nt	i	nt	nt	i	nt
Cc1occc1C(=O)N/N=C/c1ccc(Cl)c([N+](=O)[O-])c1	i	i	i	i	i	64
CC(C)(C)NC(=O)C(c1cc2ccccc2o1)n1c(=O)c(-c2ccccc2)nc2ccccc21 (configuration not stated)	nt	i	nt	nt	i	nt
Cc1ccc(NC(=O)C(C)c2ccc([N+](=O)[O-])cc2)cc1Cl (configuration not stated)	i	i	40.1	i	i	i
O=C(Nc1ccc(O)cc1)/C(=C\C=C\c1ccccc1)NC(=O)c1ccccc1	i	i	i	i	50	i
Cc1ccc(CNC(=O)[C@@H](Cc2ccccc2)NC(=O)[C@H]2O[C@@H](n3ccc(N)nc3=O)[C@H](O)[C@@H]2O)o1	nt	i	nt	nt	i	nt
CSc1ccc(S(=O)(=O)Nc2ccc(S(=O)(=O)Nc3ccc(C)cc3)cc2)cc1	i	i	i	i	i	i
CCCN(C(=O)C1CCCN(c2ncnc3c2nc2n3CCCCC2)C1)c1ccccc1C (configuration not stated)	nt	i	nt	nt	i	nt
Cc1c(C(=O)NCCc2ccc3c(c2)OCCO3)oc2ccccc12	i	i	i	i	i	38
COC(=O)c1cccc2nc3c(C(C)O)cccc3nc12 (configuration not stated)	i	i	nt	i	i	50.2
O=C(Nc1nc(-c2ccc(Cl)s2)cs1)c1ccncc1	i	i	i	i	i	44
CC(=O)Oc1c(C)c(=O)n(C)c2ccccc12	i	i	i	i	i	i
CN1CCCCC(NC(=O)CCCl)C1=O (configuration not stated)	nt	i	nt	nt	i	nt
COCCN1C(=O)/C(=C/c2ccc(N3CCCC3)cc2C)SC1=S	i	i	i	31.5	50.8	i
COC(=O)c1ccc(Cn2c(C)c(C(=O)NCc3cccc([N+](=O)[O-])c3)sc2=O)o1	nt	i	nt	nt	i	nt
Cc1ccc(C(O)(c2ccccc2)c2ccccc2C(C)N(C)C)c(C)c1 (configuration not stated)	i	41.2	i	i	i	i
Fc1ccc(Nc2nnc(C(F)(F)F)s2)cc1Cl	i	i	i	40	i	56
O=C1C=C(N2CCOCC2)c2ccccc2C1=O	i	i	i	i	i	64
NC(=O)COC(=O)c1ccc2c(c1)S(=O)(=O)c1ccccc1C2=O	i	i	i	i	i	64
CC(C)c1cc(Cn2c3ccccc3c(=O)n2C(C)C)on1	nt	i	nt	nt	i	nt
CCOc1ccc(Nc2ccc(C(=O)O)cc2[N+](=O)[O-])cc1	i	i	i	i	i	i
Cc1cc(C(C)(C)C)oc1C(=O)N(CC(=O)NC1CCCC1)c1c(C)cccc1C	42.5	i	i	45.7	i	77.0
COc1cccc(C2Nc3ccccc3C(=O)N2c2ccc(F)cc2)c1O (configuration not stated)	i	i	i	i	i	i
N#Cc1c(SC(C(=O)O)c2ccccc2)nc2c(c1-c1cccs1)CCCC2 (configuration not stated)	i	38	i	i	i	i
SMILES	OX1R antag-1	TAAR1 agonist	GPR7 antagonist	CHO parental Ca	TAAR1 antag	OX1R antag-2
O=C(Nc1ccc(S(=O)(=O)N2CCOCC2)cc1)c1cc(-c2ccccc2O)n[nH]1	i	i	i	i	54.1	i
CCCCn1c(NC(=O)c2ccccc2Cl)c(C#N)c2nc3ccccc3nc21	i	i	i	i	i	59
O=C(CSc1nnc2ccc(-c3ccncc3)nn12)c1cccs1	i	i	i	i	i	44
CC1CCCN(S(=O)(=O)c2cc(C(=O)NCCc3ccc(S(N)(=O)=O)cc3)ccc2Cl)C1 (configuration not stated)	nt	i	nt	nt	50	nt
O=C(NCc1cccc(F)c1)c1cccc2c1C(=O)c1ccc(N3CCCC3)cc1S2(=O)=O	i	nt	nt	i	nt	i
COc1ccc(N2CCN(C(c3cccc(OC)c3OC)c3nnnn3C3CCCC3)CC2)cc1 (configuration not stated)	i	i	21	i	i	i
c1ccc2c(-c3cccc4nccn34)cncc2c1	nt	i	nt	nt	i	nt
O=C(CCCN1C(=O)S/C(=C\c2ccccc2)C1=O)NNC(=O)c1ccccc1O	i	i	i	i	i	56
COC(=O)[C@]12C[C@H](CC(=O)NCCCN3CCCC3=O)C(=O)N(CCC3=CCCCC3)C1=C[C@H](COCc1ccccc1)O[C@@H]2C	nt	i	nt	nt	i	nt
CCCNC(=O)COC(=O)c1cccnc1Nc1ccccc1F	i	i	i	i	i	i
Cc1ccc(C)c(OCC(=O)OCc2csc(CC(=O)Nc3ccccc3C)n2)c1	nt	i	nt	nt	i	nt
N#Cc1cccc(NC(=O)COC(=O)c2cccc(N3C(=O)c4ccccc4C3=O)c2)c1	i	i	i	i	60	i
COCCNc1nc(Oc2ccc(C(N)=O)cc2)c2sccc2n1	nt	i	nt	nt	i	nt
C[C@H](CO)N1C[C@H](C)[C@H](CN(C)C(=O)Nc2cccc(F)c2)Oc2cc(Br)ccc2S1(=O)=O	nt	i	nt	nt	i	nt
COCOCCn1cc(CN2CCS(=O)(=O)N(Cc3ccc(-c4cccc(N(C)C)c4)cc3)C(C(C)C)C2=O)nn1 (configuration not stated)	nt	i	nt	nt	i	nt
CCOc1ccccc1N(C(=O)c1snc(C(N)=O)c1N)C(C(=O)NC1CCCC1)c1ccco1 (configuration not stated)	i	i	20.9	i	i	i
O=C(NCCc1c[nH]c2ccccc12)OCCCCOC(=O)NCCc1c[nH]c2ccccc12	61	i	nt	i	80	61
COc1ccc(OC)c2sc(N3CCc4ccccc4C3)nc12	i	i	i	i	i	i
COc1ccc(C(c2nnnn2C2CCCC2)N2CCc3ccccc3C2)cc1OC (configuration not stated)	nt	i	22	nt	i	nt
Cc1ccc(S(=O)(=O)NCc2ccc3c(c2)OCO3)cc1C	i	i	i	i	i	i
O=C(Nc1nccs1)c1ccc([N+](=O)[O-])cc1Cl	i	i	i	i	i	i
NC(=Nc1ccc(Cl)cc1)c1ccccc1	i	43	i	i	i	i
